Data: ChEMBL document CHEMBL3860041, “Synthesis, biological evaluation and molecular modeling study of some new methoxylated 2-benzylthio-quinazoline-4(3H)-ones as nonclassical antifolates” (Bioorg Med Chem Lett, 2016)

Columns and labels:
Assay type in all cases: functional
[1] = Growth inhibition of human KM12 cells at 10 uM after 48 hrs by SRB assay relative to control; conditions: KM12, 48 h, read-out: GI
How it was run: (§1)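 NCI 60-cell-line panel, nine tumor subpanels; compounds tested at a single dose of 10 μM in the primary screen.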

Leukemia cell = assay: Potency index, ratio of 5-fluorouracil GI50 to compound GI50 for human leukemia cells
How it was run: (§2)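 GI50 for each cell line came from NCI panel testing over a 5-log dose range, with 5-fluorouracil tested alongside as the reference drug. The index relates the 5-fluorouracil GI50 to the compound GI50 within each tumour subpanel.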

[2] = Growth inhibition of human non-small cell lung cancer cells after 48 hrs by SRB assay; conditions: Cancer cell lines
How it was run: (§3)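 Follow-up NCI panel testing over a 5-log dose range for each cell line. GI50, TGI and LC50 were monitored, with 5-fluorouracil run as the positive control. Values are grouped by tumour subpanel.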

[3] = Growth inhibition of human SKOV3 cells at 10 uM after 48 hrs by SRB assay relative to control; conditions: SK-OV-3, 48 h, read-out: GI
How it was run: (§4)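 Primary screen across the full NCI 60 human tumour cell line panel, which covers nine tumour subpanels. A single dose of 10 μM was applied to each line, and growth was recorded for each cell line.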

[4] = Growth inhibition of human SN12C cells at 10 uM after 48 hrs by SRB assay relative to control; conditions: read-out: GI; how it was run: as §4
[5] = Growth inhibition of human OVCAR8 cells at 10 uM after 48 hrs by SRB assay relative to control; conditions: OVCAR-8, 48 h, read-out: GI; how it was run: as §1
[6] = Growth inhibition of human T47D cells at 10 uM after 48 hrs by SRB assay relative to control; conditions: read-out: GI; how it was run: as §4
[7] = Growth inhibition of human PC3 cells at 10 uM after 48 hrs by SRB assay relative to control; conditions: PC-3, 48 h, read-out: GI; how it was run: as §1
[8] = Growth inhibition of human HCT15 cells at 10 uM after 48 hrs by SRB assay relative to control; conditions: HCT-15, 48 h, read-out: GI; how it was run: as §1
[9] = Growth inhibition of human ovarian cancer cells after 48 hrs by SRB assay; conditions: Cancer cell lines; how it was run: as §3
[10] = Growth inhibition of human MDA-MB-435 cells at 10 uM after 48 hrs by SRB assay relative to control; conditions: MDA-MB-435, 48 h, read-out: GI; how it was run: as §1
[11] = Growth inhibition of human Hs 578T cells at 10 uM after 48 hrs by SRB assay relative to control; conditions: read-out: GI; how it was run: as §1
[12] = Growth inhibition of human HCC2998 cells at 10 uM after 48 hrs by SRB assay relative to control; conditions: HCC 2998, 48 h, read-out: GI; how it was run: as §1
[13] = Growth inhibition of human NCI-322M cells at 10 uM after 48 hrs by SRB assay relative to control; conditions: read-out: GI; how it was run: as §1
[14] = Growth inhibition of human SK-MEL-2 cells at 10 uM after 48 hrs by SRB assay relative to control; conditions: SK-MEL-2, 48 h, read-out: GI; how it was run: as §4
[15] = Growth inhibition of human HL-60(TB) cells at 10 uM after 48 hrs by SRB assay relative to control; conditions: HL-60, 48 h, read-out: GI
How it was run: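 NCI disease-oriented human tumour cell line screen: primary single-dose assay at 10 μM across the full 60-cell-line panel spanning nine tumour subpanels.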

[16] = Growth inhibition of human SF295 cells at 10 uM after 48 hrs by SRB assay relative to control; conditions: SF-295, 48 h, read-out: GI; how it was run: as §1
Cancer cell lines [17] = assay: Potency index, ratio of 5-fluorouracil GI50 to compound GI50 for human colon cancer cells; how it was run: as §2
Melanoma cell = assay: Potency index, ratio of 5-fluorouracil GI50 to compound GI50 for human melanoma cells; how it was run: as §2
[18] = Growth inhibition of human MALME-3M cells at 10 uM after 48 hrs by SRB assay relative to control; conditions: read-out: GI; how it was run: as §1
[19] = Growth inhibition of human U251 cells at 10 uM after 48 hrs by SRB assay relative to control; conditions: U-251, 48 h, read-out: GI; how it was run: as §4
[20] = Growth inhibition of human RXF393 cells at 10 uM after 48 hrs by SRB assay relative to control; conditions: RXF 393, 48 h, read-out: GI; how it was run: as §1
[21] = Growth inhibition of human MDA-MB-231 cells at 10 uM after 48 hrs by SRB assay relative to control; conditions: MDA-MB-231, 48 h, read-out: GI; how it was run: as §1
[22] = Growth inhibition of human NCI/ADR-RES cells at 10 uM after 48 hrs by SRB assay relative to control; conditions: read-out: GI; how it was run: as §1
Cancer cell lines [23] = assay: Potency index, ratio of 5-fluorouracil GI50 to compound GI50 for human non-small cell lung cancer cells; how it was run: as §2
[24] = Growth inhibition of human colon cancer cells after 48 hrs by SRB assay; conditions: Cancer cell lines; how it was run: as §3
Cancer cell lines [25] = assay: Potency index, ratio of 5-fluorouracil GI50 to compound GI50 for human ovarian cancer cells; how it was run: as §2
[26] = Growth inhibition of human M14 cells at 10 uM after 48 hrs by SRB assay relative to control; conditions: M14, 48 h, read-out: GI; how it was run: as §1
[27] = Growth inhibition of human OVCAR5 cells at 10 uM after 48 hrs by SRB assay relative to control; conditions: OVCAR-5, 48 h, read-out: GI; how it was run: as §1
[28] = Growth inhibition of human melanoma cells after 48 hrs by SRB assay; conditions: Melanoma cell; how it was run: as §3
[29] = Growth inhibition of human NCI-H460 cells at 10 uM after 48 hrs by SRB assay relative to control; conditions: NCI-H460, 48 h, read-out: GI; how it was run: as §1
[30] = Growth inhibition of human HOP62 cells at 10 uM after 48 hrs by SRB assay relative to control; conditions: HOP-62, 48 h, read-out: GI; how it was run: as §1
[31] = Growth inhibition of human A549 cells at 10 uM after 48 hrs by SRB assay relative to control; conditions: A549, 48 h, read-out: GI; how it was run: as §1
[32] = Growth inhibition of human 786-0 cells at 10 uM after 48 hrs by SRB assay relative to control; conditions: 786-0, 48 h, read-out: GI; how it was run: as §1
[33] = Growth inhibition of human renal cancer cells after 48 hrs by SRB assay; conditions: Cancer cell lines; how it was run: as §3
[34] = Growth inhibition of human NCI-H522 cells at 10 uM after 48 hrs by SRB assay relative to control; conditions: NCI-H522, 48 h, read-out: GI; how it was run: as §1
[35] = Growth inhibition of human COLO205 cells at 10 uM after 48 hrs by SRB assay relative to control; conditions: COLO 205, 48 h, read-out: GI; how it was run: as §1
[36] = Growth inhibition of human MDA-MB-468 cells at 10 uM after 48 hrs by SRB assay relative to control; conditions: MDA-MB-468, 48 h, read-out: GI; how it was run: as §1

For `COc1cc(CSc2nc3ccc(Cl)cc3c(=O)n2Cc2ccccc2)cc(OC)c1OC`, the inhibition of growth at 10 µM [1] was 76.4%, the RatioGI50 (Leukemia cell) was 2 - 10 and the GI50 [2] was 5.5 µM. It also gave an LC50 (concentration killing 50% of cells) [2] of 97.6 µM, a TGI [2] of 66.5 µM and an inhibition of growth at 10 µM [3] of 75.7%. It also gave an inhibition of growth at 10 µM [4] of 61.5%, an inhibition of growth at 10 µM [5] of 47.1% and an inhibition of growth at 10 µM [6] of 66.1%. The inhibition of growth at 10 µM [7] was 44.9%, the inhibition of growth at 10 µM [8] was 75.1% and the GI50 [9] was 5.2 µM. The LC50 (50% lethal concentration) [9] was over 100 µM, the TGI [9] was 75.6 µM and the inhibition of growth at 10 µM [10] was 98.2%. It also gave an inhibition of growth at 10 µM [11] of 69.5%, an inhibition of growth at 10 µM [12] of 50% and an inhibition of growth at 10 µM [13] of 52.5%. For the same compound, the inhibition of growth at 10 µM [14] was 78.6%, the inhibition of growth at 10 µM [15] was 85.4% and the inhibition of growth at 10 µM [16] was 71.1%. For the same compound, the RatioGI50 (Cancer cell lines [17]) was 2 - 10, the RatioGI50 (Melanoma cell) was 2 - 10 and the inhibition of growth at 10 µM [18] was 61.2%. For the same compound, the inhibition of growth at 10 µM [19] was 67.2%, the inhibition of growth at 10 µM [20] was 86.9% and the inhibition of growth at 10 µM [21] was 61.2%. For the same compound, the inhibition of growth at 10 µM [22] was 86.1%, the RatioGI50 (Cancer cell lines [23]) was 2 - 10 and the GI50 [24] was 3.1 µM. For the same compound, the LC50 [24] was 87.5 µM, the TGI [24] was 86.3 µM and the RatioGI50 (Cancer cell lines [25]) was 2 - 10. The inhibition of growth at 10 µM [26] was 64.7%, the inhibition of growth at 10 µM [27] was 53.3% and the GI50 [28] was 4.4 µM. The LC50 [28] was 98.9 µM, the TGI [28] was 55.2 µM and the inhibition of growth at 10 µM [29] was 79.5%. The inhibition of growth at 10 µM [30] was 62.3%, the inhibition of growth at 10 µM [31] was 57.8% and the inhibition of growth at 10 µM [32] was 56.6%. The GI50 [33] was 4.4 µM, the LC50 [33] was 96.5 µM and the TGI [33] was 52.3 µM.

`COc1cc2nc(SCc3cc(OC)c(OC)c(OC)c3)n(-c3ccccc3OC)c(=O)c2cc1OC` gave an inhibition of growth at 10 µM [1] of 45.9%, an inhibition of growth at 10 µM [34] of under 10% and an inhibition of growth at 10 µM [3] of under 10%. The inhibition of growth at 10 µM [4] was under 10%, the inhibition of growth at 10 µM [5] was 15.4% and the inhibition of growth at 10 µM [6] was 11.4%. The inhibition of growth at 10 µM [7] was 38.9%, the inhibition of growth at 10 µM [8] was 24.6% and the inhibition of growth at 10 µM [10] was 100%. It also gave an inhibition of growth at 10 µM [11] of 39.2%, an inhibition of growth at 10 µM [12] of under 10% and an inhibition of growth at 10 µM [13] of 14.9%. The inhibition of growth at 10 µM [14] was under 10%, the inhibition of growth at 10 µM [16] was 26.2% and the inhibition of growth at 10 µM [35] was under 10%. The inhibition of growth at 10 µM [18] was 37%, the inhibition of growth at 10 µM [19] was 13.2% and the inhibition of growth at 10 µM [20] was 22%. For the same compound, the inhibition of growth at 10 µM [36] was 23%, the inhibition of growth at 10 µM [21] was 22.6% and the inhibition of growth at 10 µM [22] was 37.1%. It also gave an inhibition of growth at 10 µM [26] of 23%, an inhibition of growth at 10 µM [27] of 11% and an inhibition of growth at 10 µM [29] of 16.6%. It also gave an inhibition of growth at 10 µM [30] of under 10%, an inhibition of growth at 10 µM [31] of 12% and an inhibition of growth at 10 µM [32] of under 10%.
